Data taken from paper PMC12153341 (Nucleic Acids Research, 2025).
“And” between values parts separate entries of the source, which are not always exact repeats. Identical values can stand only once. “Also recorded” adds a separate entry of the source.

Experiments:
[1] = tested on: Opto-KIF2C condensates in Flp-In T-REx 293 cells; assay type: cell-based
Summary of the method: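 Opto-KIF2C expression induced with 1 μg/ml doxycycline for 16 h in cells plated at ~70% confluency in DMEM. Mitotic arrest used 100 ng/ml nocodazole for 16 h. Condensation induced under 488 nm LEDs at 10 mW/cm2, with 5 min of 4 s light/10 s dark cycles. Cells fixed in 4% PFA 15 min, permeabilized in 0.2% Triton 10 min, blocked in 3% BSA; primary and secondary antibodies 1 h RT each.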

[2] = tested on: proteins in the vicinity of TurboID-Opto-KIF2C condensates, Flp-In T-Rex 293 cells; assay type: cell-based; settings: light OFF and ON conditions
Summary of the method: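 Flp-In T-REx 293 cells stably carrying TurboID-Opto-KIF2C, nocodazole-arrested, at 75% confluence, induced with 6 ng/ml doxycycline for 16 h. Biotin added while cells received 15 min of blue-light cycles (4 s light/30 s dark), or kept dark. Lysates sonicated and cleared; 1 mg protein bound to streptavidin-agarose 3 h at 4°C, stringently washed, boiled in Laemmli buffer. Detection by HRP immunoblot with ECL.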

[3] = tested on: Opto-KIF2C condensates in Flp-In T-REx 293 cells; test: Opto-KIF2C foci formation; assay type: cell-based; settings: mitotic cells; for number of optogenetic KIF2C condensates formed upon blue light exposure: light ON
[4] = tested on: Opto-KIF2C foci in Flp-In T-REx 293 cells; test: SIM measurement of Opto-KIF2C foci area; assay type: cell-based; settings: mitotic cells, 5 min 488 nm light, about 0.1 μm^2 without nocodazole
KIF2A Nt (KIF2A1-77) = KIF2A Nt (KIF2A1-77) (Homo sapiens, UniProt O00139); assay type: binding; settings: 15N-labeled KIF2A1-77, molar ratios 1:0 to 1:2, DPBS pH 7.0, 10°C
KIF2C Nt (KIF2C1-79) = target: T1, KIF2C Nt (KIF2C1-79) (Homo sapiens, UniProt Q99661); assay type: binding; settings: 15N-labeled KIF2C1-79, molar ratios 1:0 to 1:2, DPBS pH 7.0, 10°C
T1 sequence (Q99661 1-79): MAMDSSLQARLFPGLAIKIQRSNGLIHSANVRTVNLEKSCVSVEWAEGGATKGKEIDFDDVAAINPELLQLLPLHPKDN

[5] = target: KIF2C N-terminal domain, KIF2C_(1-79) (human) (UniProt Q99661); test: ITC
[6] = target: KIF2A N-terminal domain, KIF2A_(1-77) (human) (UniProt O00139); test: ITC
[7] = target: T2, BRCA2_(48-218) phosphorylated by PLK1 (human, UniProt P51587 48-218, phosphoserine 193, phosphothreonine 207; 15N-labelled); test: NMR titration
T2 sequence (looked up): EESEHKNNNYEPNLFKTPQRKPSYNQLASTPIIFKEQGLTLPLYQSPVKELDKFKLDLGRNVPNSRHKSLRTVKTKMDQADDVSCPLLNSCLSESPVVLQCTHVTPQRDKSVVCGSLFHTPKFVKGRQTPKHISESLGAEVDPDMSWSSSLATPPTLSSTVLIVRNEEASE

Sequence of KIF2A N-terminal domain, KIF2A_(1-77) (human) (O00139 1-77): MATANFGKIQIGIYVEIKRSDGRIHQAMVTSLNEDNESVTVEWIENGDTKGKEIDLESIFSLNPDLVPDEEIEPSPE
Sequence of KIF2A Nt (KIF2A1-77) (O00139 1-77): as above

In the case of `COc1cc2c(Nc3ccc(NC(=O)c4ccccc4)cc3)ncnc2cc1OCCCN1CCOCC1` [ZM447439], the “BRCA2-pT207 in KIF2C condensates (immunofluorescence, co-localization)” value ([1]; Flp-In T-Rex 293 cells) is reported as “could not detect; also recorded: abolished”, the “PLK1 and PLK1-pT210 within Opto-KIF2C condensates (immunofluorescence)” value ([1]; mitotic cells, absence or presence of nocodazole) is reported as “unable to detect” and the “abundance of PLK1 in the vicinity of KIF2C condensates” value [2] is reported as “less abundant”. For the same molecule, the “formation of KIF2C condensates formed without light” value ([3]; light OFF) was “completely abolished”, the “number of optogenetic KIF2C condensates formed upon blue light exposure” value ([3]; Noc (+)) was “did not change” and the “number of optogenetic KIF2C condensates formed upon blue light exposure” value ([3]; Noc (-)) was “mildly decreased”.

`COC(=O)Nc1nc2ccc(C(=O)c3cccs3)cc2[nH]1` [nocodazole] was tested, and the “area of the Opto-KIF2C condensates” value [4] was “about 0.15 μm^2”.

For “BRCA2_194-214: non-phosphorylated synthetic BRCA2 peptide, residues 194-214 (WSSSLATPPTLSSTVLIVRNE)”, the “binding to KIF2A Nt by NMR chemical shift analysis” value (KIF2A Nt (KIF2A1-77)) was “did not detect any binding” and the “binding to KIF2C Nt by NMR chemical shift analysis” value (KIF2C Nt (KIF2C1-79)) was “did not detect any binding”.

In the case of “BRCA2_(194-214(pT207)) peptide (from UniProt P51587 194-214)”, the Kd [5] is reported as 480 nM and 1300 nM, the dH [5] is reported as -19.1 kcal/mol and -12.1 kcal/mol and the Kd [6] is reported as 600 nM. For the same molecule, the dH [6] was -15.7 kcal/mol and -18.1 kcal/mol.

B1: KIF2C N-terminal domain, KIF2C_(1-79) (domain or fragment, human, UniProt Q99661 1-79, looked up)
chain: MAMDSSLQARLFPGLAIKIQRSNGLIHSANVRTVNLEKSCVSVEWAEGGATKGKEIDFDDVAAINPELLQLLPLHPKDN
modifications: 15N-labelled where it is the observed protein in NMR
B1: binds [7].
